Results published in PubChem BioAssay.
Values without a mark were called inactive.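 How the source made its calls, unless noted: active means growth inhibition above a set limit, 3 SD over mean compound inhibition, in both replicates (cut at about 43% in these data); inconclusive means above the limit in only one replicate; inactive means at or below the limit in both replicates.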

Assay: S. cerevisiae growth inhibition in restrictive medium, OD615, pilot screen, restrictive growth control, yeast lifespan reduction project (AID 706);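 further: modified DeaD lifespan yeast strain shifted to restrictive glucose medium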
Settings: OD615, 48 h, at 10 µM, active compounds read high
Summary of the method: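 Material: modified S. cerevisiae; buffer or medium: CSMM-D glucose medium; doses: one concentration, 10 µM final, 0.25% DMSO; incubation: 48 h compound exposure at 30 °C; detection: optical density at 615 nm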

| Structure (SMILES) | growth inhibition [%] |
| --- | --- |
| CC1(C(=O)NCc2cccnc2)CCC(=O)N1Cc1cccs1 (stereo not given) | -1.24 |
| C=CCOC(=O)C1=C(C)NC(C)=C(C(=O)OCC=C)C1c1ccc(O)cc1 | -8.46 |
| C=CCNC(=O)c1ccc(C)cc1Cl | -2.44 |
| c1cncc(-c2noc(-c3ccco3)n2)c1 | 7 |
| O=C(O)C1C2C=CC(C2)C1C(=O)NCCc1cccc(Cl)c1 (stereo not given) | 3.11 |
| O=C1c2oc3ccc(F)cc3c(=O)c2C(c2cccc(O)c2)N1CCCN1CCOCC1 (stereo not given) | -8.16 |
| COc1cc(Nc2cc(C)nc3nc(C)nn23)cc(OC)c1OC | 6.15 |
| CNC(=O)c1ccsc1NC(=O)c1ccc(Cl)s1 | 14.4 |
| C=CCSC1=C(C#N)C(c2ccc(OCC)cc2)CC(=O)N1 (stereo not given) | 15.4 |
| O=C(NC1CCCCCC1)C1CCN(S(=O)(=O)c2cccc3cccnc23)CC1 | 6.42 |
| CC(C)NC(=O)CCCc1ccccc1 | -14.1 |
| Cc1nc2ccc(NC(=O)c3ccc(S(=O)(=O)N4CCOCC4)cc3)cc2s1 | -2.84 |
| Cc1cc(Nc2cc(C)on2)n2ncnc2n1 | -10 |
| O=C1C2CCCN2C(c2ccc(Br)cc2)N1c1ccc(F)cc1 (stereo not given) | -3.76 |
| Cc1cc(NC(=O)CSc2nnc(C)c(=O)[nH]2)no1 | 1.15 |
| CCOC(=O)C(C)Sc1nnc(Cc2cc(=O)[nH]c(=O)[nH]2)n1-c1ccc(OCC)cc1 (stereo not given) | -6.84 |
| CCOc1ccc(N(CC(=O)O)S(=O)(=O)c2ccc(OC)c(OC)c2)cc1 | -13.4 |
| O=C(CSc1nnnn1-c1cccc2c1CCCC2)N1CCOCC1 | -27.1 |
| CS(=O)(=O)N1CCN(c2nc(-c3ccc(F)cc3)cs2)CC1 | 1.69 |
| CN1CCN(c2ccccc2NC(=O)C(Cc2ccccc2)n2cccc2)CC1 (stereo not given) | -4.39 |

| Structure (SMILES) | growth inhibition [%] |
| --- | --- |
| O=C(Nc1cccnc1)c1ccccc1F | 4.54 |
| COc1ccccc1NC(=O)CSc1nnc(-c2ccccn2)n1Cc1ccco1 | 13.1 |
| Cc1cccn2cc(CCNC(=O)c3ccc(Br)o3)nc12 | -5.67 |
| Cc1ccccc1-n1nc(-c2ccc(N)cc2)cc1N | 2.1 |
| COc1ccc(-c2noc(Cc3ccccc3OC)n2)cc1 | -10.5 |
| COc1cccc(C(c2sc3ncnn3c2O)N2CC(C)OC(C)C2)c1 (stereo not given) | -2.31 |
| C=CCn1c(O)c(C2=c3ccccc3=NC2=O)s/c1=N/c1nccs1 | -9.09 |
| O=C(O)C1CCCCC1C(=O)NCc1cn2ccccc2n1 (stereo not given) | -10.5 |
| Cn1c(C(=O)N2CCN(C(=O)c3ccco3)CC2)cc2c(=O)n(C)c3ccccc3c21 | 5.88 |
| CCOc1ccc2[nH]cc(S(=O)(=O)c3ccc(F)cc3)c(=O)c2c1 | -19.8 |
| Cc1ccc(C)c(C(=O)CSc2n[nH]c(C)n2)c1 | 11.3 |
| Cc1cccc(Cn2c(N3CCCCC3C)nc3c2c(=O)[nH]c(=O)n3C)c1 (stereo not given) | -16.4 |
| Cc1nnc(SCC(=O)N2CCOCC2)n1C | -18 |
| N#CC1=C(N)Oc2n[nH]c(-c3ccccc3)c2C1c1cccc(OC(=O)N2CCOCC2)c1 (stereo not given) | 2.86 |
| CCOc1cc(-c2nc(-c3ccncc3)no2)cc(OCC)c1OCC | -6.19 |
| CC(=O)Nc1nnc(C)s1 | -8.07 |
| CSC1=NCCN1C(=O)c1ccc(S(=O)(=O)N2CCOCC2)cc1 | 10.2 |
| CCCC(NS(=O)(=O)c1ccc(OC)cc1)C(=O)O (stereo not given) | -7.75 |
| CCOC(=O)Cn1c(=O)oc2cc(S(=O)(=O)Nc3ccc(F)cc3)ccc21 | -3.97 |
| CNC(=O)c1c(NC(=O)c2nc3ccccc3s2)sc2c1CCC2 | -6.17 |

Assay: doxorubicin toxicity protection in MRP-1 cells – H69AR cells, CellTiter-Glo, duplicate, MRP-1 activator project, pilot screen (AID 807;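 active means viability increase at or above a cutoff of the median across tested compounds plus 3 SD, cut at about 8.5% in these data, passing the limit was not always enough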;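 further: compound pretreatment 18-22 h then 72 h combined with doxorubicin; 0% = doxorubicin alone and 100% = vehicle without doxorubicin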)
Settings: H69AR viability with doxorubicin, CellTiter-Glo luminescence; at 10 µM; active compounds read high

| Structure (SMILES) | viability increase [%] |
| --- | --- |
| CC1(C(=O)NCc2cccnc2)CCC(=O)N1Cc1cccs1 (stereo not given) | 0.38 |
| C=CCOC(=O)C1=C(C)NC(C)=C(C(=O)OCC=C)C1c1ccc(O)cc1 | -4.51 |
| C=CCNC(=O)c1ccc(C)cc1Cl | -0.26 |
| c1cncc(-c2noc(-c3ccco3)n2)c1 | 1.76 |
| O=C(O)C1C2C=CC(C2)C1C(=O)NCCc1cccc(Cl)c1 (stereo not given) | -1.41 |
| O=C1c2oc3ccc(F)cc3c(=O)c2C(c2cccc(O)c2)N1CCCN1CCOCC1 (stereo not given) | 0.39 |
| COc1cc(Nc2cc(C)nc3nc(C)nn23)cc(OC)c1OC | -1.11 |
| CNC(=O)c1ccsc1NC(=O)c1ccc(Cl)s1 | -3.2 |
| C=CCSC1=C(C#N)C(c2ccc(OCC)cc2)CC(=O)N1 (stereo not given) | -1.8 |
| O=C(NC1CCCCCC1)C1CCN(S(=O)(=O)c2cccc3cccnc23)CC1 | 2.08 |
| CC(C)NC(=O)CCCc1ccccc1 | -1.04 |
| Cc1nc2ccc(NC(=O)c3ccc(S(=O)(=O)N4CCOCC4)cc3)cc2s1 | 0.28 |
| Cc1cc(Nc2cc(C)on2)n2ncnc2n1 | -1.14 |
| O=C1C2CCCN2C(c2ccc(Br)cc2)N1c1ccc(F)cc1 (stereo not given) | -3.07 |
| Cc1cc(NC(=O)CSc2nnc(C)c(=O)[nH]2)no1 | 0.9 |
| CCOC(=O)C(C)Sc1nnc(Cc2cc(=O)[nH]c(=O)[nH]2)n1-c1ccc(OCC)cc1 (stereo not given) | -0.85 |
| CCOc1ccc(N(CC(=O)O)S(=O)(=O)c2ccc(OC)c(OC)c2)cc1 | -0.45 |
| O=C(CSc1nnnn1-c1cccc2c1CCCC2)N1CCOCC1 | -3.02 |
| CS(=O)(=O)N1CCN(c2nc(-c3ccc(F)cc3)cs2)CC1 | -0.68 |
| CN1CCN(c2ccccc2NC(=O)C(Cc2ccccc2)n2cccc2)CC1 (stereo not given) | -7.39 |

| Structure (SMILES) | viability increase [%] |
| --- | --- |
| O=C(Nc1cccnc1)c1ccccc1F | -0.03 |
| COc1ccccc1NC(=O)CSc1nnc(-c2ccccn2)n1Cc1ccco1 | -3.83 |
| Cc1cccn2cc(CCNC(=O)c3ccc(Br)o3)nc12 | -1.61 |
| Cc1ccccc1-n1nc(-c2ccc(N)cc2)cc1N | -2.52 |
| COc1ccc(-c2noc(Cc3ccccc3OC)n2)cc1 | 1.93 |
| COc1cccc(C(c2sc3ncnn3c2O)N2CC(C)OC(C)C2)c1 (stereo not given) | 2.62 |
| C=CCn1c(O)c(C2=c3ccccc3=NC2=O)s/c1=N/c1nccs1 | -7.95 |
| O=C(O)C1CCCCC1C(=O)NCc1cn2ccccc2n1 (stereo not given) | -1.38 |
| Cn1c(C(=O)N2CCN(C(=O)c3ccco3)CC2)cc2c(=O)n(C)c3ccccc3c21 | -4.21 |
| CCOc1ccc2[nH]cc(S(=O)(=O)c3ccc(F)cc3)c(=O)c2c1 | -0.98 |
| Cc1ccc(C)c(C(=O)CSc2n[nH]c(C)n2)c1 | -0.91 |
| Cc1cccc(Cn2c(N3CCCCC3C)nc3c2c(=O)[nH]c(=O)n3C)c1 (stereo not given) | -5.08 |
| Cc1nnc(SCC(=O)N2CCOCC2)n1C | -0.95 |
| N#CC1=C(N)Oc2n[nH]c(-c3ccccc3)c2C1c1cccc(OC(=O)N2CCOCC2)c1 (stereo not given) | -2.68 |
| CCOc1cc(-c2nc(-c3ccncc3)no2)cc(OCC)c1OCC | -5.6 |
| CC(=O)Nc1nnc(C)s1 | -2.11 |
| CSC1=NCCN1C(=O)c1ccc(S(=O)(=O)N2CCOCC2)cc1 | -1.31 |
| CCCC(NS(=O)(=O)c1ccc(OC)cc1)C(=O)O (stereo not given) | -1.16 |
| CCOC(=O)Cn1c(=O)oc2cc(S(=O)(=O)Nc3ccc(F)cc3)ccc21 | 0.5 |
| CNC(=O)c1c(NC(=O)c2nc3ccccc3s2)sc2c1CCC2 | -3.81 |
